Laboratory results reported in ChEMBL document CHEMBL1142087 (Antimicrob Agents Chemother, 2007).

Experiments:
Mus musculus [1] = assay: Effect on weight change in BALB/c mouse at 3 mg/kg/day, po twice daily for 5 days measured after 18 hrs of final treatment; format: ADME, organism-based; set-up: route oral; conditions: in vivo
Summary of the method: (§1)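 Uninfected toxicity-control BALB/c mice, 3 per dose, were dosed orally on the same schedule as infected groups. Each mouse was weighed before treatment and 18 h after the last dose. Weight change is the difference. Mice were watched for overt toxicity and death for 21 days.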

Mus musculus [2] = assay: Toxicity in BALB/c mouse assessed as survival at 100 mg/kg/day, po once daily; format: organism-based; set-up: route oral; conditions: in vivo
Summary of the method: (§2)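 Uninfected female BALB/c toxicity controls (18–21 g), 3 mice per dose, were run in parallel with the infection studies and received 5-day oral treatment. Body weight was taken before treatment and 18 h after the last dose.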

Mus musculus [3] = assay: Effect on weight change in BALB/c mouse at 3 mg/kg/day, po once daily for 5 days measured after 18 hrs of final treatment; format: ADME, organism-based; set-up: route oral; conditions: in vivo; summary of the method: as §1
Mus musculus [4] = assay: Effect on weight change in BALB/c mouse at 33 mg/kg/day, po qid measured after 18 hrs of final treatment; format: ADME, organism-based; set-up: route oral; conditions: in vivo; summary of the method: as §1
Mus musculus [5] = assay: Effect on weight change in BALB/c mouse at 30 mg/kg/day, po twice daily for 5 days measured after 18 hrs of final treatment; format: ADME, organism-based; set-up: route oral; conditions: in vivo; summary of the method: as §1
Mus musculus [6] = assay: Toxicity in BALB/c mouse assessed as survival at 10 mg/kg/day, po twice daily; format: organism-based; set-up: route oral; conditions: in vivo; summary of the method: as §2
Mus musculus [7] = assay: Toxicity in BALB/c mouse assessed as survival at 30 mg/kg/day, po once daily; format: organism-based; set-up: route oral; conditions: in vivo; summary of the method: as §2
Mus musculus [8] = assay: Toxicity in BALB/c mouse assessed as survival at 3 mg/kg/day, po twice daily; format: organism-based; set-up: route oral; conditions: in vivo; summary of the method: as §2
Mus musculus [9] = assay: Effect on weight change in BALB/c mouse at 300 mg/kg/day, po qid measured after 18 hrs of final treatment; format: ADME, organism-based; set-up: route oral; conditions: in vivo; summary of the method: as §1
Mus musculus [10] = assay: Toxicity in BALB/c mouse assessed as survival at 300 mg/kg/day, po once daily; format: organism-based; set-up: route oral; conditions: in vivo; summary of the method: as §2
Mus musculus [11] = assay: Toxicity in BALB/c mouse assessed as survival at 300 mg/kg/day, po twice daily; format: organism-based; set-up: route oral; conditions: in vivo; summary of the method: as §2
Mus musculus [12] = assay: Effect on weight change in BALB/c mouse at 100 mg/kg/day, po once daily for 5 days measured after 18 hrs of final treatment; format: ADME, organism-based; set-up: route oral; conditions: in vivo; summary of the method: as §1
Mus musculus [13] = assay: Toxicity in BALB/c mouse assessed as survival at 100 mg/kg/day, po twice daily; format: organism-based; set-up: route oral; conditions: in vivo; summary of the method: as §2
Mus musculus [14] = assay: Effect on weight change in BALB/c mouse at 100 mg/kg/day, po twice daily for 5 days measured after 18 hrs of final treatment; format: ADME, organism-based; set-up: route oral; conditions: in vivo; summary of the method: as §1
Mus musculus [15] = assay: Effect on weight change in BALB/c mouse at 10 mg/kg/day, po twice daily for 5 days measured after 18 hrs of final treatment; format: ADME, organism-based; set-up: route oral; conditions: in vivo; summary of the method: as §1
Mus musculus [16] = assay: Effect on weight change in BALB/c mouse at 10 mg/kg/day, po once daily for 5 days measured after 18 hrs of final treatment; format: ADME, organism-based; set-up: route oral; conditions: in vivo; summary of the method: as §1
Mus musculus [17] = assay: Toxicity in BALB/c mouse assessed as survival at 30 mg/kg/day, po twice daily; format: organism-based; set-up: route oral; conditions: in vivo; summary of the method: as §2
Mus musculus [18] = assay: Effect on weight change in BALB/c mouse at 300 mg/kg/day, po twice daily for 5 days measured after 18 hrs of final treatment; format: ADME, organism-based; set-up: route oral; conditions: in vivo; summary of the method: as §1
Mus musculus [19] = assay: Toxicity in BALB/c mouse assessed as survival at 300 mg/kg/day, po qid for 5 days; format: organism-based; set-up: route oral; conditions: in vivo, 120 h; summary of the method: as §2
Mus musculus [20] = assay: Toxicity in BALB/c mouse assessed as survival at 3 mg/kg/day, po once daily; format: organism-based; set-up: route oral; conditions: in vivo; summary of the method: as §2
Mus musculus [21] = assay: Effect on weight change in BALB/c mouse at 30 mg/kg/day, po once daily for 5 days measured after 18 hrs of final treatment; format: ADME, organism-based; set-up: route oral; conditions: in vivo; summary of the method: as §1
Mus musculus [22] = assay: Toxicity in BALB/c mouse assessed as survival at 100 mg/kg/day, po qid for 5 days; format: organism-based; set-up: route oral; conditions: in vivo, 120 h; summary of the method: as §2
Mus musculus [23] = assay: Toxicity in BALB/c mouse assessed as survival at 33 mg/kg/day, po qid for 5 days; format: organism-based; set-up: route oral; conditions: in vivo, 120 h; summary of the method: as §2
Mus musculus [24] = assay: Effect on weight change in BALB/c mouse at 300 mg/kg/day, po once daily for 5 days measured after 18 hrs of final treatment; format: ADME, organism-based; set-up: route oral; conditions: in vivo; summary of the method: as §1
Mus musculus [25] = assay: Toxicity in BALB/c mouse assessed as survival at 10 mg/kg/day, po once daily; format: organism-based; set-up: route oral; conditions: in vivo; summary of the method: as §2
[26] = Cytotoxicity against MDCK cells; format: cell-based, Canis lupus familiaris; conditions: dog
Summary of the method: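 MDCK cells in MEM were exposed to eight test concentrations in half-log10 steps at 37°C. Untreated toxicity and normal-medium controls were included. CC50 was taken as the 50% cytotoxic concentration. Results are from two to five experiments.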

Mus musculus [27] = assay: Effect on weight change in BALB/c mouse at 100 mg/kg/day, po qid measured after 18 hrs of final treatment; format: ADME, organism-based; set-up: route oral; conditions: in vivo; summary of the method: as §1
Influenza A virus [28] = assay: Inhibition of influenza A virus (A/duck/Minnesota/1525/1981 (H5N1)) replication in MDCK cells by virus yield reduction assay; format: functional
Influenza A virus [29] = assay: Inhibition of Influenza A virus (A/gull/Pennsylvania/4175/83 (H5N1)) replication in MDCK cells by virus yield reduction assay; format: functional

NC(=O)c1nc(F)c[nH]c1=O [FAVIPIRAVIR]
Activity (Mus musculus [1]): 0.8 g | Activity (Mus musculus [2]): Non-toxic | Activity (Mus musculus [3]): 0.3 g | Activity (Mus musculus [4]): 0.2 g | Activity (Mus musculus [5]): 0.1 g | Activity (Mus musculus [6]): Non-toxic | Activity (Mus musculus [7]): Non-toxic | Activity (Mus musculus [8]): Non-toxic | Activity (Mus musculus [9]): 0.6 g | Activity (Mus musculus [10]): Non-toxic | Activity (Mus musculus [11]): Non-toxic | Activity (Mus musculus [12]): 0.4 g | Activity (Mus musculus [13]): Non-toxic | Activity (Mus musculus [14]): 1 g | Activity (Mus musculus [15]): 0.1 g | Activity (Mus musculus [16]): 0.6 g | Activity (Mus musculus [17]): Non-toxic | Activity (Mus musculus [18]): 0.2 g | Activity (Mus musculus [19]): Non-toxic | Activity (Mus musculus [20]): Non-toxic | Activity (Mus musculus [21]): 0.7 g | Activity (Mus musculus [22]): Non-toxic | Activity (Mus musculus [23]): Non-toxic | Activity (Mus musculus [24]): 0.4 g | Activity (Mus musculus [25]): Non-toxic | CC50 [26]: > 641 µM | Activity (Mus musculus [27]): 1.1 g

NC(=O)c1ncn([C@@H]2O[C@H](CO)[C@@H](O)[C@H]2O)n1 [RIBAVIRIN]
EC90 (Influenza A virus [28]): 20.1 µM | EC90 (Influenza A virus [29]): 32 µM | CC50 [26]: 2340 µM

CC(=O)N[C@H]1[C@H]([C@H](O)[C@H](O)CO)OC(C(=O)O)=C[C@@H]1NC(=N)N [ZANAMIVIR]
EC90 (Influenza A virus [28]): 0.96 µM | EC90 (Influenza A virus [29]): 1.23 µM | CC50 [26]: > 3610 µM
